{"data": "Published values of several laboratories", "note": "Compare with care: the assays were run in different laboratories."}
{"Compound": "COc1cccc2c(NCc3ccccc3)nc(-n3c(=O)oc4ccccc43)nc12", "matrix": "aqueous buffer", "pH": "pH 5", "solubility": "0.02 µg/mL"}
{"Compound": "CCCn1nc(C(=O)N2CCCCC2)c2c1CCC(NCCN1CCCCC1)C2 (stereo not shown)", "matrix": "PBS", "time": "16 h", "pH": "pH 7.4", "solubility": "1740 µM"}
{"Compound": "O=C(c1ccccn1)N(Cc1cccs1)C1(C(=O)NC2CCCCC2)CCCCC1", "matrix": "aqueous buffer", "pH": "pH 5", "solubility": "5.7 µg/mL"}
{"Compound": "CCOc1ccc2cc(-c3nn(CC(C)(C)CO)c(N)c3C(N)=O)ccc2n1", "matrix": "PBS", "pH": "pH 6.5", "temperature": "25 °C", "solubility": "> 100 µM"}
{"Compound": "CN1CCN(CC2CCN(c3nccc4[nH]c(-c5cccc(OC(F)(F)F)c5)nc34)CC2)CC1", "technique": "shake flask", "matrix": "aqueous buffer", "pH": "pH 6.5", "solubility": "> 200 µM"}
{"Compound": "O=C(Nc1c2c(cc3c1CCC3)CCC2)NS(=O)(=O)/C=C/c1nccs1", "matrix": "simulated gastric fluid", "time": "24 h", "temperature": "37 °C", "notes": "acidic", "solubility": "< 5 µg/mL"}
{"Compound": "CCOc1nc2nc(C)cc(Nc3ccc(S(F)(F)(F)(F)F)cc3)n2n1", "technique": "nephelometry", "matrix": "aqueous buffer", "pH": "pH 6.5", "solubility": "4 to 8 µM"}
{"Compound": "Cc1nccn1CC1CCc2c(c3ccccc3n2C)C1=O (stereo not shown)", "matrix": "PBS", "time": "24 h", "pH": "pH 7.4", "temperature": "25 °C", "solubility": "93 µM"}
{"Compound": "O=C(/C=C/c1ccc(CN(CCO)CCc2c[nH]c3ccccc23)cc1)NO", "matrix": "simulated gastric fluid", "time": "48 h", "pH": "pH 2", "temperature": "25 °C", "notes": "acidic", "solubility": "4100 µg/mL"}
{"Compound": "Cl.Clc1ccc2c(c1)nc(NCCNCc1ccccc1)n2Cc1ccccc1", "technique": "shake flask", "matrix": "aqueous buffer", "time": "20 h", "pH": "pH 6.5", "temperature": "25 °C", "solubility": "25 µM"}
{"Compound": "COCc1nn(Cc2ccc(Cn3ccccc3=O)cc2)cc1C(=O)NCc1c(F)ccc(OC)c1F", "matrix": "FaSSIF", "time": "4 h", "pH": "pH 6.5", "solubility": "9 µg/mL"}
{"Compound": "Cc1cc(Nc2ccc(S(F)(F)(F)(F)F)cc2)n2nc(C3CC3)nc2n1", "technique": "nephelometry", "matrix": "aqueous buffer", "pH": "pH 6.5", "solubility": "16 to 32 µM"}
{"Compound": "CNC(=O)c1ccc(N(Cc2ccc(C3CCCCC3)cn2)C(=O)[C@H]2CCN2S(=O)(=O)c2c(F)c(F)c(F)c(F)c2F)cc1O", "matrix": "simulated gastric fluid", "solubility": "115 µg/mL"}
{"Compound": "COc1cc(Cl)c(C(=O)N[C@@H](CN[C@H]2CC[C@@H](N)CC2)Cc2ccc(C#N)cc2)cc1-c1ccc(CN[C@H](C)c2ccc(C)cc2)o1", "matrix": "aqueous buffer", "pH": "pH 6.5", "solubility": "> 3070 µg/mL"}
{"Compound": "O=C(O)c1ccc(-c2ccc(-c3cc4ccc(O)cc4oc3=O)cc2)cc1", "technique": "shake flask", "matrix": "PBS", "time": "36 h", "pH": "pH 7.4", "solubility": "52.5 µM"}
{"Compound": "CSc1nc2nc(C)cc(Nc3ccc(S(F)(F)(F)(F)F)cc3)n2n1", "technique": "nephelometry", "matrix": "aqueous buffer", "pH": "pH 6.5", "solubility": "7.8 to 15 µM"}
{"Compound": "CC(C)Cc1ccc(C(C)C(=O)O)cc1 (stereo not shown)", "matrix": "PBS", "pH": "pH 7.4", "solubility": "4580 µg/mL"}
{"Compound": "COc1cc(F)c(S(=O)(=O)N2CCN(S(=O)(=O)c3cccc(N)c3)CC2)c(F)c1", "matrix": "aqueous buffer", "solubility": "< 0.4 µg/mL"}
{"Compound": "COc1cc2ncnc3c2cc1OCCOCCOc1cc(F)c(Cl)cc1N3", "technique": "HPLC", "matrix": "aqueous buffer", "time": "24 h", "solubility": "0.131 to 0.174 µg/mL"}
{"Compound": "Clc1cccc(Nc2nc(NCc3cccc(Br)c3)c3ccccc3n2)c1", "matrix": "aqueous buffer", "pH": "pH 5", "solubility": "0.1 µg/mL"}
{"Compound": "CC(C)(C)n1nc(-c2ccc3nc(OC4CC4)ccc3c2)c(C(N)=O)c1N", "matrix": "PBS", "pH": "pH 6.5", "temperature": "25 °C", "solubility": "96.3 µM"}
{"Compound": "Clc1ccc2c(c1)nc(NCCN1CCOCC1)n2Cc1ccccc1", "technique": "shake flask", "matrix": "aqueous buffer", "time": "20 h", "pH": "pH 6.5", "temperature": "25 °C", "solubility": "53 µM"}
{"Compound": "CCOc1ccc2cc(-c3nn(C4CCC4)c(N)c3C(N)=O)cnc2c1", "matrix": "PBS", "pH": "pH 6.5", "temperature": "25 °C", "solubility": "10.9 µM"}
{"Compound": "COc1cc(OC)cc(N(CCNC(C)C)c2ccc3ncc(-c4cnn(C)c4)nc3c2)c1", "matrix": "aqueous buffer", "pH": "pH 3.96", "solubility": "23200 µg/mL"}
{"Compound": "COc1cc(NC(=O)c2ccc(C3=CCN(C(=N)N)CC3)c(F)c2)ccc1C1=CCN(C(=N)N)CC1", "technique": "shake flask", "matrix": "aqueous buffer", "pH": "pH 7.4", "solubility": "1210 µg/mL"}
{"Compound": "COC(=O)C1=C(C)NC(C)=C(C(=O)OCCN(C)Cc2ccccc2)C1c1cccc([N+](=O)[O-])c1 (stereo not shown)", "matrix": "FaSSIF", "time": "24 h", "pH": "pH 7.4", "temperature": "37 °C", "solubility": "227 µg/mL"}
{"Compound": "Cc1cc(F)cc(Nc2nc(NCc3ccccc3)c3ccccc3n2)c1", "matrix": "aqueous buffer", "pH": "pH 5", "solubility": "0.05 µg/mL"}
{"Compound": "CC(=O)Oc1ccccc1C(=O)O", "matrix": "PBS", "pH": "pH 7.4", "solubility": "12600 µg/mL"}
{"Compound": "Cc1n(Cc2ccc3ccccc3n2)c2ccccc2[n+]1Cc1ccc2ccccc2n1.[Cl-]", "matrix": "water", "solubility": "> 500 µg/mL"}
{"Compound": "CN1CCN([C@H]2CC[C@H](Nc3nccc4[nH]c(-c5cc(F)cc(F)c5)nc34)CC2)CC1", "technique": "shake flask", "matrix": "aqueous buffer", "pH": "pH 6.5", "solubility": "> 200 µM"}
{"Compound": "CC(C)C[C@H](NC(=O)[C@H](CCc1ccccc1)NC(=O)CN1CCOCC1)C(=O)N[C@@H](Cc1ccccc1)C(=O)N[C@@H](CC(C)C)C(=O)[C@@]1(C)CO1", "matrix": "PBS", "time": "24 h", "pH": "pH 7.4", "solubility": "1.12 µg/mL"}
{"Compound": "COc1ccc(N2CCN(CCCNC(=O)Cn3c(=O)c4cccn4c4c(C)ccnc43)CC2)cc1", "matrix": "aqueous buffer", "pH": "pH 7.4", "solubility": "12.4 µg/mL"}
{"Compound": "CC[C@H](C)[C@H](NC(=O)[C@H](CO)NC(=O)[C@H](CCCNC(=N)N)NC(C)=O)C(=O)N[C@H]1CSSC[C@@H](C(=O)N[C@H](C(N)=O)[C@@H](C)O)NC(=O)[C@H](CCCNC(=N)N)NC(=O)[C@H](Cc2c[nH]cn2)NC(=O)[C@H](C)NC(=O)CNC(=O)[C@H](Cc2c[nH]c3ccccc23)NC(=O)[C@H](CC(=O)O)NC(=O)[C@H](CCC(N)=O)NC(=O)[C@H](Cc2c[nH]c3ccccc23)NC(=O)[C@H](C(C)C)NC1=O", "matrix": "PBS", "pH": "pH 7.4", "solubility": "3690 µg/mL"}
{"Compound": "Brc1cccc2c(NCc3ccccc3)nc(NCc3ccccc3)nc12", "matrix": "aqueous buffer", "pH": "pH 7.4", "solubility": "< 0.01 µg/mL"}
{"Compound": "CN(CCOc1ccc(CC2SC(=O)NC2=O)cc1)c1ccccn1 (stereo not shown)", "matrix": "aqueous buffer", "pH": "pH 7.4", "solubility": "≥ 144 µM"}
{"Compound": "Cc1ccc(Nc2nc(NCc3ccccc3)c3ccccc3n2)cc1F", "matrix": "aqueous buffer", "pH": "pH 7.4", "solubility": "0.05 µg/mL"}
{"Compound": "O=C(Nc1c(F)cccc1C(=O)O)c1ccc(-c2ccccc2)cc1", "technique": "shake flask", "matrix": "aqueous buffer", "time": "24 h", "pH": "pH 6.5", "temperature": "25 °C", "solubility": "80 µM"}
{"Compound": "NCC1CCN(c2nccc3[nH]c(-c4cccc(OC(F)(F)F)c4)nc23)CC1", "technique": "shake flask", "matrix": "aqueous buffer", "pH": "pH 6.5", "solubility": "> 200 µM"}
{"Compound": "c1ccc(CNc2nc(N3CCOc4ccccc43)nc3ccccc23)cc1", "matrix": "aqueous buffer", "pH": "pH 7.4", "solubility": "0.48 µg/mL"}
{"Compound": "CCOc1ccc2cc(-c3nn(CC4CC4)c(N)c3C(N)=O)ccc2n1", "matrix": "PBS", "pH": "pH 6.5", "temperature": "25 °C", "solubility": "10.9 µM"}
{"Compound": "OCCOc1cccc2c(NCc3ccccc3)nc(N3CCOc4ccccc43)nc12", "matrix": "aqueous buffer", "pH": "pH 5", "solubility": "21.5 µg/mL"}
{"Compound": "COc1cccc(OC)c1-c1nc(C(=O)N[C@@H](CC(C)C)C(=O)O)cn1-c1ccnc2cc(Cl)ccc12", "matrix": "aqueous buffer", "pH": "pH 7.4", "solubility": "> 52 µg/mL"}
{"Compound": "COC(=O)c1ccc2c(c1)nc(C1CCNCC1)n2Cc1ccccc1", "technique": "shake flask", "matrix": "aqueous buffer", "time": "20 h", "pH": "pH 6.5", "temperature": "25 °C", "solubility": "200 µM"}
{"Compound": "CCOc1ccc2cc(-c3nn(C4CCCCCC4)c(N)c3C(N)=O)cnc2c1", "matrix": "PBS", "pH": "pH 6.5", "temperature": "25 °C", "solubility": "8.5 µM"}
{"Compound": "CCCCCCCCCCCCCC(=O)Nc1ccc(CP(=O)(O)O)cc1", "matrix": "water", "solubility": "1000 µg/mL"}
{"Compound": "Cc1ccc(F)cc1Nc1nc(NCc2ccccc2)c2ccccc2n1", "matrix": "aqueous buffer", "pH": "pH 7.4", "solubility": "0.04 µg/mL"}
{"Compound": "CCC(F)(F)c1nc2nc(C)cc(Nc3ccc(C(F)(F)F)cc3)n2n1", "technique": "nephelometry", "matrix": "aqueous buffer", "pH": "pH 6.5", "solubility": "17 to 34 µM"}
{"Compound": "O=C(Nc1cc(F)c(F)c(F)c1)c1ccc(F)c(S(=O)(=O)NCc2cccc(B(O)O)c2)c1", "matrix": "aqueous buffer", "pH": "pH 7.4", "solubility": "427 µg/mL"}
{"Compound": "Cc1c(F)cccc1NC(=O)Nc1ccc(Cl)c(S(=O)(=O)[C@H]2CCCNC2)c1O", "matrix": "aqueous buffer", "time": "4 h", "pH": "pH 5", "solubility": "6 µg/mL"}
{"Compound": "Cc1cc(Nc2cccc(Cl)c2)n2nc(C(C)(F)F)nc2n1", "technique": "nephelometry", "matrix": "aqueous buffer", "pH": "pH 6.5", "solubility": "77 to 150 µM"}
{"Compound": "COc1cccc(OC)c1-c1cc(C(=O)N[C@@H](CC(C)C)C(=O)O)nn1-c1ccnc2cc(Cl)ccc12", "matrix": "aqueous buffer", "pH": "pH 7.4", "solubility": "> 155 µg/mL"}
{"Compound": "CCn1cc(CNC(=O)C2=C(C)NC(Nc3nc4ccc(F)c(N)c4o3)=NC2c2ccc(C)cc2Cl)cn1 (stereo not shown)", "matrix": "aqueous buffer", "time": "6 h", "pH": "pH 7.4", "solubility": "< 1 µg/mL"}
{"Compound": "Cc1cccc(C(=O)Nc2cccc(NC(=O)c3ccccc3)c2)c1", "matrix": "aqueous buffer", "solubility": "< 0.03 µM"}
{"Compound": "NCCNc1nc2cc(Cl)ccc2n1Cc1ccccc1", "technique": "shake flask", "matrix": "aqueous buffer", "time": "20 h", "pH": "pH 6.5", "temperature": "25 °C", "solubility": "≥ 200 µM"}
{"Compound": "CCCCCCCCN1CCCC1=O", "matrix": "PBS", "time": "48 h", "pH": "pH 7.4", "temperature": "25 °C", "solubility": "4800 µM"}
